# ASAP1 GAP inh: inhibitors of human ASAP1 ArfGAP activity; Q9ULH1; ASAP1-stimulated ARF1 GTP hydrolysis, GDP FP detection; inhibition, % at 16.5 µM; 360,000 tested, 0.19% active; in the data active means inhibition above about 25%;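 further: 0% = vehicle with enzyme and substrate and 100% = no enzyme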
# UHRF1 MBD2 ctr: UHRF1 methyl-DNA binding inhibition | Q96T88 | 370,000 tested, 0.75% active | UHRF1 binding to methylated oligo, TR-FRET | inhibition, % at 4.4 µM; in the data active means inhibition above about 21%;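 further: UHRF1 SRA domain binding a hemimethylated CpG hairpin DNA probe; 0% = median of test compound wells and 100% = reference inhibitor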
# Target sequence (Q96T88 whole entry, looked up, the tested form may be a part): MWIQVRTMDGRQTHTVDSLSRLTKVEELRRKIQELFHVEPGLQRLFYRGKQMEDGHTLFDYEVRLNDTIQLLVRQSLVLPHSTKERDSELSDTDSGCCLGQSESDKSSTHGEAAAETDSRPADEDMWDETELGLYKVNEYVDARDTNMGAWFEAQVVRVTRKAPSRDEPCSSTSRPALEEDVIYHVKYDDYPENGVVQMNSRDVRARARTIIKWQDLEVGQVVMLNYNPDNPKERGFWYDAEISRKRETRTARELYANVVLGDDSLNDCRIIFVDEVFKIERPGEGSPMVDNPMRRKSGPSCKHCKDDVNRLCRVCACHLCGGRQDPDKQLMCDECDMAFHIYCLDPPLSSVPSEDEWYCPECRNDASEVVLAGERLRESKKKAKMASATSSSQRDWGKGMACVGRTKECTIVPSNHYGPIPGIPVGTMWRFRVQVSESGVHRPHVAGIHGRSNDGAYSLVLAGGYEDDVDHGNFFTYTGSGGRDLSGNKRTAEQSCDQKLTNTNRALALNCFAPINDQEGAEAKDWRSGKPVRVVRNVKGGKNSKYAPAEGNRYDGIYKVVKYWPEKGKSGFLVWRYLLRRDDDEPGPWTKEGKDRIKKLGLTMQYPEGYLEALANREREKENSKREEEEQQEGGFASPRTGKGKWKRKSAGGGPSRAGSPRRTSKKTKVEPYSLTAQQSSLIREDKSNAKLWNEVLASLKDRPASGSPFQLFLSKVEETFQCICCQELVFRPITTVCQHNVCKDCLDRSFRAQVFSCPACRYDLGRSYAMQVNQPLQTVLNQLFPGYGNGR
# ARFGAP1 inh: inhibitors of rat ARFGAP1; inhibition, % at 16.5 µM; Q62848; Arfgap1-stimulated ARF1 GTP hydrolysis, GDP FP detection; 360,000 tested, 0.26% active;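 active means inhibition above a per-plate limit, mean inhibition of low control wells plus 3 SD, cut at about 25% in these data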;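 further: 0% = DMSO wells with enzyme and 100% = wells lacking Arfgap1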
#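 Assay system: Rat Arfgap1 GAP domain (His6, aa 1-136), purified enzyme | Buffer or medium: HEPES 25 mM pH 7.5, NaCl 150 mM, MgCl2, DTT | Schedule: GTP hydrolysis reaction 2 h at 25 °C | Signal: FP of antibody-bound GDP Alexa 633 tracer, ex 620/em 688 nm | Measure: Percent inhibition of Arfgap1-stimulated GTP hydrolysis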
# MBD2 inh: blocks human MBD2 binding to methylated DNA; Q9UBB5; 370,000 tested, 0.31% active; TR-FRET, MBD2 binding to methylated oligonucleotide; AID 686964; inhibition, % at 4.4 µM; in the data active means inhibition above about 13%
# TDP2 absorb: TDP2 (human) inhibition, absorbance primary screen | 370,000 tested, 0.34% active | AID 720702 | recombinant TDP2, T5PNP hydrolysis, p-nitrophenol absorbance 415 nm | inhibition, % at 12.8 µM;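 active means inhibition above the mean of all tested compounds plus 3 SD, set per campaign, cut at about 25% in these data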;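 further: 0% = DMSO with enzyme and 100% = buffer with substrate but no TDP2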
#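 Assay system: Recombinant human TDP2 | Quantity: 120 nM TDP2 per well | Incubation: 2 h at 37 °C | Signal: Epi absorbance | Evaluation: Percent inhibition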
# LEDGF integ inh: blocks HIV-1 LEDGF/p75-dependent DNA integration; TR-FRET IN-LEDGF/p75 DNA integration, Eu/Cy5; inhibition, % at 3.7 µM; 370,000 tested, 0.64% active;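 active means inhibition above the screen-wide mean plus 3 SD, cut at about 13% in these data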;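 further: signal is the Cy5 over europium emission ratio at 671 and 618 nm; 0% = plate median of compound wells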
# ARFGAP1 confirm: rat ARFGAP1 inhibition, confirmed; shares compounds with ARFGAP1 inh; ARFGAP1-stimulated ARF1 GTP hydrolysis, GDP tracer FP; inhibition, % at 16.5 µM; 890 tested, 30% active;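 active means average inhibition over triplicates above the hit cutoff set in the earlier primary screen, cut at about 25% in these data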;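 further: 0% = Arfgap1 plus ARF1-GTP with DMSO and 100% = wells lacking Arfgap1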
# The depositor's hits bear a star; · = no result shown. A selection: hits, their analogues and other compounds. The true share with any hit is near 2%.
SMILES,ASAP1 GAP inh,UHRF1 MBD2 ctr,ARFGAP1 inh,MBD2 inh,TDP2 absorb,LEDGF integ inh,ARFGAP1 confirm
COc1ccc(CSc2nncn2N)cc1Br,4.3,1.6,0.0,-4.7,1.1,4.2,·
O=C(Nc1ccc2oc(=O)ccc2c1)c1ccc(-c2cccc([N+](=O)[O-])c2)o1,62.5*,2.0,70.8*,3.0,-6.0,1.5,106.8*
CCC(CC)c1nnc(NC(=O)c2cccc(S(=O)(=O)N3CCOCC3)c2)s1,-3.0,0.8,28.4*,-1.2,-9.4,0.8,-4.3
CC(=O)NCCc1ccc(S(=O)(=O)Nc2ccc(NC(=O)c3ccc(F)cc3)cc2)cc1,1.1,2.2,28.9*,-3.8,-15.5,2.0,2.7
CCC(=O)N[C@@H]1C[C@@H]2O[C@@H](CO)CC[C@@H]2O[C@@H]1CCc1ccc(-c2cccc(OC)c2)cc1,·,11.3,·,-3.4,0.4,1.6,·
Cc1ccc(-n2c(N)c(-c3nc4ccccc4n3C)sc2=S)cc1,1.2,-2.3,0.2,3.9,10.0,0.7,·
Cn1c(SCC(=O)NCc2ccc(F)cc2)nc2ccccc21,0.2,0.2,4.1,-0.5,8.0,-3.6,·
Cc1nnc2ccc(-c3cccc(NC(=O)c4ccc(Cl)nc4)c3)nn12,9.3,-2.3,26.7*,-3.2,1.9,-0.2,1.6
Cc1ccc(C(=O)NCC(=O)OC2CCCCC2=O)cc1C (centres undefined),-6.9,0.4,7.4,2.0,6.9,-2.2,·
Cc1ccc2nc(-c3ccccc3)cn2c1,1.1,3.8,-9.1,0.5,-13.1,3.4,·
CC1(C)C2CCC1(C)C(Nc1ccccc1)C2 (centres undefined),-1.6,-0.8,11.4,5.2,9.1,-2.7,·
COc1ccc(NC(=O)c2cn(-c3ccccc3)nc2-c2ccncc2)cc1,2.8,-0.5,-1.4,4.0,-4.5,1.5,·
CCOc1ccc2oc(C(=O)OCC(=O)N3CC(C)OC(C)C3)c(C)c2c1 (centres undefined),18.0,3.4,25.5*,0.3,-9.2,-9.1,33.2*
Oc1ccc(NC(=S)N=Nc2c(O)[nH]c3ccc(Br)cc23)cc1,7.2,-4.1,29.0*,2.1,-3.7,0.8,24.2
CCOc1cc2nc(-c3ccc(OC)c(OC)c3)nc(N3CCOCC3)c2cc1OC,1.5,3.4,26.2*,0.3,-3.9,-1.9,14.2
O=S1(=O)c2ccc(N3CCSCC3)cc2Oc2ccccc2CN1Cc1cn(Cc2cccc(F)c2)nn1,·,1.9,·,2.7,3.5,-4.1,·
O=C(/C=C/c1ccc([N+](=O)[O-])cc1)c1ccco1,-4.1,-1.4,-13.3,-8.5,-9.4,-2.9,·
O=S(=O)(NN=C(c1ccccc1)c1ccccc1)c1ccccc1,-4.4,-0.1,5.3,3.9,4.8,-3.9,·
Cn1c2ccccc2c(=O)c2ccc(-c3ccc4c(c3)OCO4)cc21,9.7,-2.1,36.5*,-2.7,4.2,1.1,90.2*
CCOc1ccc2oc(C(=O)OCC(=O)N3CCCC(C)C3)c(C)c2c1 (centres undefined),18.9,-0.8,33.3*,3.7,-5.3,-5.0,33.3*
COc1ccc(C(=O)CSc2nnc(-c3cccnc3)n2-c2ccccc2)cc1,·,-1.0,·,-3.7,-0.8,2.6,·
O=C1C=C[C@H]2CC[C@@H](O)[C@@H]1[C@@H]2Sc1ccccc1,·,10.5,·,6.9,-0.5,0.4,·
CC(C)NC(=O)CSc1nc2ccccc2n1CC(=O)N(C(C)C)C(C)C,7.0,4.5,-4.2,6.5,-12.7,2.6,·
Cc1cc(Br)cn2c(Cc3ccccc3)c(C3CCCCC3)nc12,-6.5,9.3,155.0*,-2.5,9.2,5.2,2.3
O=[N+]([O-])c1ccc(N/N=C2\CC3CC=CC23)cc1 (centres undefined),7.4,-4.2,28.1*,-2.7,-2.9,6.2,3.1
SMILES,ASAP1 GAP inh,UHRF1 MBD2 ctr,ARFGAP1 inh,MBD2 inh,TDP2 absorb,LEDGF integ inh,ARFGAP1 confirm
CCOC(=O)c1ccc(NC(=S)N(CCCN2CCCC2)Cc2cccs2)cc1,0.9,-1.4,24.8*,-1.0,3.1,5.4,-2.9
Cc1cccc(-c2n[nH]nc2C2=CC(=O)CC(C)(C)C2)c1,-1.6,-0.7,42.3*,-2.0,6.2,-3.0,-3.2
O=C(CC1c2cc(F)ccc2C=C(c2ccsc2)N1c1ccc(C#CCCO)cc1)c1ccco1 (centres undefined),10.4,1.5,25.0*,-2.1,2.8,-2.7,-0.5
COc1ccc(/C=N/Nc2nonc2N)cc1OC,-6.3,-4.5,3.2,0.4,0.4,4.0,·
COc1ccccc1NC(=O)c1cccc(S(=O)(=O)N2CCN(c3ccccc3)CC2)c1,-10.9,5.3,-2.9,0.2,-13.6,-6.4,·
Cc1cc(C)c2c(=N)c3ccccc3n(CCCCCCCCn3c4ccccc4c(=N)c4c(C)cc(C)nc43)c2n1,9.3,40.7*,25.5*,28.4*,-7.2,-2.3,-1.2
CS(=O)(=O)N1CCN(C(=O)COc2ccccc2)CC1,-1.5,0.3,25.4*,2.3,3.8,-3.1,-1.5
COC(=O)C1CCCN(C(=O)C2CCN(S(=O)(=O)c3ccc([N+](=O)[O-])cc3)CC2)C1 (centres undefined),·,-0.6,·,2.6,6.0,0.6,·
CCOC(=O)CSC1=C(C#N)C(c2ccc(Cl)cc2)C(C(=O)OC)C(=O)N1 (centres undefined),-6.5,-1.3,9.5,-6.1,3.8,-0.5,·
CC(=O)c1cccc(NC(=O)N2CCc3ccccc3C2)c1,-0.9,-1.6,3.7,-5.1,4.4,1.6,·
COc1ccc(CN2C(NC(=O)OCc3ccccc3)=NC3=CC(C)(C)n4c(=O)n(-c5ccccc5)c(=O)n4C32)c(OC)c1 (centres undefined),·,-1.9,·,-0.5,2.2,-1.7,·
O=C(O)C1=C[C@@H](O)[C@@H](O)[C@H](O)C1,2.4,2.5,35.9*,1.9,7.0,-1.8,-2.0
O=C(NCc1ccccc1)C(c1ccncc1)n1c(=O)c(-c2cc3ccccc3[nH]2)nc2ccccc21 (centres undefined),13.2,-3.0,24.9*,1.7,0.1,-5.8,21.0
O=C(N/N=C/c1cc(Br)ccc1O)Nc1ccccc1,4.9,1.6,25.4*,1.9,-2.8,-0.7,14.2
CCOC(=O)C1=C(C)N(c2ccccc2)C(=O)/C1=C\c1cccs1,-0.4,-1.5,9.4,-0.1,14.5,-1.2,·
O=C(CN1CCCC1)NCC12CC3CC(CC(C3)C1)C2,15.3,0.2,1.3,-3.7,-19.7,3.7,·
Cc1ccc(S(=O)(=O)NC(C)C(c2cccs2)N2CCN(C)CC2)cc1 (centres undefined),-5.9,-0.1,-5.6,-6.7,7.4,1.3,·

# Source: PubChem
